Source: PubChem (several laboratories)
Compounds with a hit are over-represented: about 2.6% of the library has one in this group of screens.
SMARCA2 act – activators of SMARCA2 function | AID 652017 | 370,000 tested, 1% active | activation, % at 9.1 µM | MG213 cells, MMTV-luciferase reporter, dexamethasone, overnight; in the data active = activation above about 7.8%
esBAF inh – inhibitors of esBAF chromatin remodeling in mouse ES cells; Bmi1-luciferase knock-in reporter, 24 h; 100% = twice the neutral-well signal; reporter increase, % at 12.5 µM; 350,000 tested, 2% active; AID 602393; in the data active = activation above about 40%;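 note: a rise in the Bmi1 reporter signal indicates esBAF inhibition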
ARFGAP1 inhibitor – inhibits rat ARF GTPase activating protein 1; 360,000 tested, 0.26% active; Q62848; Arfgap1-stimulated ARF1 GTP hydrolysis, GDP FP detection; inhibition, % at 16.5 µM; AID 651572;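 active = inhibition above a per-plate limit, mean inhibition of low control wells plus 3 SD, cut at about 25% in these data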
Target sequence (Q62848 1-136 limits assumed): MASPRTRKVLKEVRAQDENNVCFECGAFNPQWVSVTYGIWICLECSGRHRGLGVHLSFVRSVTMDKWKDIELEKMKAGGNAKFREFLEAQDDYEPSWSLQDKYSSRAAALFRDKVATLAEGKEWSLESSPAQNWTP
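Material: rat Arfgap1 catalytic domain, aa 1-136; also added: human ARF1(Δ1-17)-GTP substrate; compound dosing: one concentration, 16.5 µM, DMSO 1.26%; incubation: GTP hydrolysis reaction 2 h at 25 °C; measured by: Tracer-displacement fluorescence polarization with EDTA stop, 620/688 nm; evaluation: % inhibition from polarization; repeats: one replicate per compound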
ASAP1 GAP inh – blocks human ASAP1-stimulated Arf1 GTP hydrolysis; Q9ULH1; GDP FP detection; inhibition, % at 16.5 µM; 360,000 tested, 0.19% active; in the data active = inhibition above about 25%
Target sequence (Q9ULH1 325-724 limits assumed): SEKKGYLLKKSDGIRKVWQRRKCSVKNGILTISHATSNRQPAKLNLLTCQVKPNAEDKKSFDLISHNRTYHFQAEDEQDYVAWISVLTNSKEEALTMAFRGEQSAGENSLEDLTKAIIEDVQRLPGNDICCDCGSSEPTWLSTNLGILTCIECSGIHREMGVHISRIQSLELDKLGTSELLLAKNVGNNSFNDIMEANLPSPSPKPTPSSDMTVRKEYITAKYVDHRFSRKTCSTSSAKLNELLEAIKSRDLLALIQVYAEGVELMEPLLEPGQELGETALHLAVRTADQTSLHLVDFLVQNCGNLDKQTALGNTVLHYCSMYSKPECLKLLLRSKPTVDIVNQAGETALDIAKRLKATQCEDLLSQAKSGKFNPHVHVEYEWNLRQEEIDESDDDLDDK
SMARCA2 act conf – confirmation of SMARCA2 (BRM) function activators. 3,500 tested, 30% active. shares compounds with SMARCA2 act. activation, % at 9.1 µM. MG213 cells, MMTV-luciferase with dexamethasone, luminescence, overnight; MG213 cells expressing E1A, Rb sequestered; DMSO wells 0%, reference activator 100%;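 active = activation above its plate's cutoff, the mean activation of tested wells plus 3 SD, cut at about 7.9% in these data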
GAL4-VP16 Luc – counter-screen for SMARCA2 activators: GAL4-VP16 luciferase reporter activation. 3,500 tested, 41% active. shares compounds with SMARCA2 act. HEK293 GAL4-VP16 pG5luc reporter, luciferase luminescence; scaled: DMSO wells 0%, SAHA wells 100%. activation, % at 9.1 µM. AID 686939;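 active = activation above the solvent-only control well mean plus 3 SD, averaged across control plates, cut at about 5.2% in these data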
Numbers stand for hits; 0 = inactive; - = no result given.

SMILES | SMARCA2 act | esBAF inh | ARFGAP1 inhibitor | ASAP1 GAP inh | SMARCA2 act conf | GAL4-VP16 Luc
COc1ccc(C(=O)OCC(=O)NC(C)(C)C)cc1[N+](=O)[O-] | 0 | - | 0 | 0 | - | -
Cc1c(/C(O)=C2/C(=O)C(=O)N(CCN3CCOCC3)C2c2cccs2)cnn1-c1ccccc1 (stereo not drawn) | 0 | 0 | 0 | 0 | - | -
COc1ccc(NC(=O)N[C@H]2CC[C@H](CCn3cc(-c4ccccc4)nn3)O[C@@H]2CO)cc1 | - | 0 | - | - | - | -
Cc1ccc(S(=O)(=O)N[C@@H]2C=C[C@@H](CC(=O)NCc3ccncn3)O[C@@H]2CO)cc1 | - | 0 | - | - | - | -
C[C@@H]1CN([C@@H](C)CO)C(=O)Cc2cc(NC(=O)Nc3ccccc3)ccc2O[C@H]1CN(C)Cc1ccccc1 | - | 0 | - | - | - | -
CC(C)NC(=O)Nc1ccc2c(c1)C(=O)N(C)[C@@H]1CC[C@H](CC(=O)Nc3ccccc3)O[C@@H]1CO2 | - | 0 | - | - | - | -
COc1ccc(C2=NN(C(=O)CSc3nnc(C)c(=O)n3N)C(c3ccco3)C2)cc1 (stereo not drawn) | 13 | - | 0 | 0 | 0 | 0
c1cncc(CSc2ccc(-c3cccnc3)nn2)c1 | 0 | 0 | 0 | 0 | - | -
CC(=O)N/C(N)=N/c1nc(=O)c2ccccc2s1 | 8.2 | - | 0 | 0 | 13.1 | 8.9
COc1ccc(NC(=O)N2C[C@H]3[C@@H](c4ccccc42)[C@H](CO)N3C(=O)C2CCCCC2)cc1 | - | 0 | - | - | - | -
CN(C)CCCNC(=O)[C@@H]1[C@@H](CO)[C@@H]2Cn3c(ccc(-c4cccc(C(=O)N(C)C)c4)c3=O)[C@H]1N2 | - | 0 | - | - | - | -
Cc1ccc(S(=O)(=O)N(C)C[C@@H]2Oc3ccc(NS(=O)(=O)c4cn(C)cn4)cc3CC(=O)N([C@@H](C)CO)C[C@@H]2C)cc1 | - | 0 | - | - | - | -
CC(=O)Nc1ccc(C(=O)OCCc2ccccc2)cc1 | 8.8 | - | 0 | 0 | 0 | 0
O=C(Nc1ccc(N2CCOCC2)cc1)c1nc2ccccc2s1 | 12 | 0 | 0 | 0 | 8.5 | 12
CCOC(=O)/C(C#N)=C/c1c[nH]c2ccccc12 | 11 | - | 0 | 0 | 0 | 0
C[C@H]1CN([C@@H](C)CO)C(=O)c2cc(NC(=O)c3ccncc3)ccc2O[C@@H]1CN(C)Cc1ccc(-c2ccccc2)cc1 | - | 0 | - | - | - | -
O=C(c1cc(-c2ccc(Br)cc2)on1)N1CCCCCC1 | 9.4 | 0 | 0 | 0 | 0 | 5.7
COc1ccc(/C=C2\OC(=O)c3c(OC)cccc32)cc1OC | 8.6 | 47.6 | 0 | 0 | 22.1 | 13.9
CCNC(=O)Nc1ccc2c(c1)C(=O)N(C)[C@H]1CC[C@H](CC(=O)Nc3ccc(C)cc3)O[C@@H]1CO2 | - | 0 | - | - | - | -
Cc1cc(C(=O)N2CCC2(C)C(=O)NS(=O)(=O)c2cccc(Cl)c2)nn1C (stereo not drawn) | 8.1 | 0 | 0 | 0 | 0 | 0
C[C@@H]1CN([C@@H](C)CO)C(=O)Cc2cc(NC(=O)CCCCCC(=O)Nc3ccccc3N)ccc2O[C@H]1CN(C)Cc1ccncc1 | - | 0 | - | - | - | -
Oc1ccc(-c2csc(Nc3ncccn3)n2)c(O)c1 | 9.4 | 82.4 | 0 | 0 | 11.4 | 10.3
CCc1ccccc1NC(=O)C1CCC(=O)N(c2ccc(OC)cc2)C1c1ccc(OC)cc1 (stereo not drawn) | 9.6 | - | - | - | 0 | 0
O=C(C[C@H]1CC[C@H](NC(=O)Nc2ccc3c(c2)OCO3)[C@@H](CO)O1)NCCCN1CCOCC1 | - | 0 | - | - | - | -
CC1(C)Cc2c(c(-c3ccco3)nc3sc4c(NCCCO)ncnc4c23)CO1 | 10.0 | 0 | 0 | 0 | 15 | 0
SMILES | SMARCA2 act | esBAF inh | ARFGAP1 inhibitor | ASAP1 GAP inh | SMARCA2 act conf | GAL4-VP16 Luc
CN(CCc1ccccn1)C(=O)c1cccnc1Oc1ccccc1 | 12 | 0 | 0 | 0 | 0 | 0
CCC(=O)Nc1nc(CC(=O)Nc2ccccc2OC)cs1 | 0 | 0 | 0 | 0 | - | -
Cc1ccc(NC(=O)c2cnccn2)cc1 | 0 | - | 0 | 0 | - | -
COc1cccc(-c2csc(NC(=O)Nc3ccccc3)n2)c1 | 0 | 0 | 0 | 0 | - | -
Cc1cc(C(=O)CSc2nnc(N)s2)c(C)n1Cc1ccco1 | 12 | - | 0 | 0 | 0 | 0
CCC(=O)Nc1ccc2c(c1)OC[C@H](C)N(Cc1ccccc1C(=O)O)C[C@@H](C)[C@@H](OC)CN(C)C2=O | - | 0 | - | - | - | -
COc1cccc(C(=O)NCCC2=CCCCC2)c1 | 11.9 | 0 | 0 | 0 | 0 | 18.1
CCN(CC)c1ccc(/C=N/Nc2nc(C)cc(C)n2)cc1 | 8.1 | - | 0 | 0 | 0 | 0
CCn1c2ccccc2c2nnc(SCc3ccccc3)nc21 | 8.2 | 0 | 0 | 0 | 0 | 0
COc1ccc(-c2coc3c(C(=O)NCCN(C)C)cccc23)c(C)c1 | 0 | 0 | 0 | 0 | - | -
CCOC(=O)c1cccc(NC(=O)c2cncc(Br)c2)c1 | 9.0 | - | 0 | 0 | 0 | 0
Cc1ccccc1NC(=O)Cn1cnc2c(oc3nc4c(cc32)CCCC4)c1=O | 0 | 0 | 0 | 0 | - | -
Cc1[nH]ccc2cc3nc4ccccc4c3cc12 | 18 | 0 | 0 | 0 | 76 | 0
CC(C)(C)C(=O)Nc1nnc(SCC(=O)Nc2ccc3c(c2)OCO3)s1 | 13.4 | - | 0 | 0 | 0 | 0
CCOC(=O)[C@]12CCCC3=C1N(CCC3)C(=O)[C@@H](CC(=O)NCc1ccc(OC)c(OC)c1)C2 | 8.0 | - | - | - | 0 | 0
COc1ccc2nc(C)cc(Nc3ccc(N4CCN(C)CC4)cc3)c2c1 | 74.3 | 0 | 0 | 0 | 133.4 | 0
COc1cc(/C=N/NC(=O)c2cc(-c3c(C)nn(-c4ccccc4)c3C)n[nH]2)ccc1O | 12.1 | 0 | 0 | 0 | 15.7 | 11.6
Cc1ccc(S(=O)(=O)Nc2ccc3c(c2)CC(=O)N([C@@H](C)CO)C[C@@H](C)[C@@H](CN(C)C(=O)Nc2cccc4ccccc24)O3)cc1 | - | 0 | - | - | - | -
O=C(Nc1cccnc1)OC1CCCCC1 | 0 | - | 0 | 0 | - | -
CCCC(=O)Nc1ccc2c(c1)C(=O)N(C)[C@H]1CC[C@H](CC(=O)NCc3ccccc3F)O[C@H]1CO2 | - | 0 | - | - | - | -
CN(C)c1ccc(NC(=O)c2ccc([N+](=O)[O-])cc2Cl)cc1 | 9.7 | - | 0 | 0 | 7.9 | 11.6
O=C(NCCC1=CCCCC1)c1ccc([N+](=O)[O-])cc1 | 9.5 | - | 0 | 0 | 12.5 | 12.2
CCOc1ccc(Cl)cc1-c1cc(C(=O)Nc2cc(OC)ccc2OC)[nH]n1 | - | 0 | - | - | - | -
CCc1cccc(NC(=O)C2CCN(c3ncnc4sc(C)c(C)c34)CC2)c1 | 0 | 0 | 0 | 0 | - | -
CCOC(=O)CSc1nc2sc3c(c2c(=O)n1-c1ccc(OC)cc1)CCN(C)C3 | 0 | 0 | 0 | 0 | - | -
CN(C)C(=O)C[C@@H]1C[C@@H]2c3cc(NC(=O)C4CCC4)ccc3O[C@@H]2[C@@H](CO)O1 | - | 0 | - | - | - | -
Cc1noc(C)c1S(=O)(=O)Nc1ccc2c(c1)C(=O)N([C@@H](C)CO)C[C@@H](C)[C@@H](CN(C)S(=O)(=O)c1ccccc1)OCCCC[C@@H](C)O2 | - | 0 | - | - | - | -
CC1=Nn2c(nc3sc4c(c3c2=O)CCCC4)SC1 | 10.1 | - | 0 | 0 | 0 | 0
COc1ccccc1NC(=O)C/C(C)=N/NC(=O)c1ccccn1 | 11.9 | 0 | 0 | 0 | 0 | 0
Cc1ccc(-c2nnc(NC(=O)c3ccco3)s2)cc1 | 9.2 | 0 | 0 | 0 | 12.7 | 12.1
